Bioassay records deposited in PubChem by several laboratories.
T cruzi repl – inhibitors of intracellular T. cruzi growth, primary screen, luminescence, NIH3T3 host cells. inhibition, % (test concentration not listed). hit rate 1.4% among 300,000. AID 1885, 2009. T. cruzi beta-gal in NIH3T3, 90 h;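 active = mean inhibition across valid replicates above about 55%, limit read from the data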;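 note: signal also drops with host cell toxicity which is not excluded here; 0% = plate median of DMSO wells and 100% = zero luminescence signal; higher percent means less beta-gal luminescence so fewer parasites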
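System: mouse NIH/3T3 fibroblasts infected with β-gal-expressing T. cruzi Tulahuen C4 / Input: NIH/3T3 cells, 5,000 per well / Buffer or medium: Low-serum DMEM with 2% FBS / Probe or stimulus: 5000 reporter trypomastigotes per well / Schedule: ≥90 h infection period, 3 h prior cell attachment / Measured by: GalScreen luminescence, 60 min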
Beta apoptosis – inhibitors of cytokine-induced beta cell apoptosis, primary screen, luminescence. protection from apoptosis, % (test concentration not listed). hit rate 0.8% among 300,000. INS-1E cytokine-induced death, ATP luminescence, 48 h; percent of positive-control rescue, neutral wells zero;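 active = Every replicate reaches about 75%, or at least half do and their mean reaches it too, limit read from the data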;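 note: 0% = cytokine-treated negative control wells and 100% = positive control rescue; higher means more ATP so stronger rescue from cytokine killing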
Calb FLC – C. albicans growth inhibition with fluconazole, primary screen, CaCi-2 strain, Alamar Blue fluorescence | C. albicans CaCi-2 + fluconazole, 48 h | growth inhibition, % (concentration not given with the values) | hit rate 0.57% among 300,000 | AID 1979, 2009;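 active = growth inhibition above about 58% in most replicates, limit read from the data, passing the limit was not always enough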;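 note: all wells also contain fluconazole at 8 µg/ml as a sub-toxic cotreatment; 0% = median of DMSO wells and 100% = median of geldanamycin control wells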
NLRP3 yeast inh – NALP3 inflammasome inhibitors in reconstituted yeast, primary screen, luminescence, uHTS. Yeast reconstituted NLRP3/ASC/caspase-1, beta-gal luminescence, 24 h. inhibition, % at 10 µM. hit rate 0.39% among 330,000. AID 2825, 2010;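 active = inhibition of 50% or more; inactive = inhibition below 50%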;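 note: plate controls were induced DMSO wells for no effect and uninduced yeast grown without galactose for full effect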
Mdm2 MdmX PPI – inhibitors of human Mdm2-MdmX association, primary screen, cell-based, luminescence, split luciferase, SaOS-2, uHTS. inhibition, % at 8 µM. AID 485346, 2010. hit rate 3% among 330,000. SaOS-2 split-luciferase Mdm2/MdmX complementation;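 active = inhibition of at least 50% at 8 µM in the primary screen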
CSC inhib – cancer stem cell viability inhibitors, primary screen, luminescence | cancer stem cell-like cells viability | inhibition, % at 7.5 µM | hit rate 1.1% among 300,000 | AID 2717, 2010; in the data active = inhibition above about 75%; tested in HMLE shEcad cells
* = called active by the depositor; ? = inconclusive; nt = not tested or not shown. An excerpt weighted towards active compounds, which were near 5.3% of everything screened.

SMILES	T cruzi repl	Beta apoptosis	Calb FLC	NLRP3 yeast inh	Mdm2 MdmX PPI	CSC inhib
Cc1ccc(NC(=O)c2cc(-c3ccccc3)nn2-c2ccccc2)cc1	12.6	2.3	24.5	13.0	-1.6	87.9*
CC(C(=O)NC(C)(C)C)N(C(=O)CS(=O)CC(=O)Nc1ccc(F)cc1)C1CCCC1 (stereo not given)	-1.2	-2.0	-2.4	18.9	14.1	-13.7
C=CC[C@@H]1C=C(C)C[C@H](C)C[C@H](OC)[C@H]2O[C@@](O)(C(=O)C(=O)N3CCCC[C@H]3C(=O)O[C@H](/C(C)=C/[C@@H]3CC[C@@H](O)[C@H](OC)C3)[C@H](C)[C@@H](O)CC1=O)[C@H](C)C[C@@H]2OC	13.7	2.5	117.0*	41.7	16.0	-6.6
CCN(CC)c1ccc2cc(S(=O)(=O)c3ccc(Cl)cc3)c(=O)oc2c1	41.5	5.0	9.1	12.6	12.0	99.3*
COc1cccc(N2CCN(Cc3nc4scc(-c5ccccc5)c4c(=O)[nH]3)CC2)c1	-3.5	-3.9	-91.8	17.1	39.3	82.2*
CCOc1cc(C)c(S(=O)(=O)Nc2ccc3cn[nH]c3c2)cc1C	?	89.1*	3.6	5.5	30.8	-10.9
O=C(O)c1cccc(N2C(=O)CSC2=S)c1	-3.3	-0.2	-0.9	10.8	18.2	-10.6
Cc1cc2cc(CNC(=O)c3cc4ccccc4o3)ccc2n1C	65.0*	4.0	-19.1	1.2	-4.9	-1.8
CN(C)c1ccc(/C=N/N=C(N)N)cc1[N+](=O)[O-]	77.7*	-1.9	-19.6	5.2	5.2	-3.1
CCCC(O)(c1ccc(Br)cc1)C(CN1CCOCC1)c1ccc(Cl)cc1 (stereo not given)	-6.7	12.7	-5.8	16.4	24.2	93.0*
O=C(CCc1nc(-c2ccccc2)no1)Nc1cccnc1	-15.8	0.7	4.2	-6.6	-28.8	-5.4
O=C(Nc1cccc(-c2cn3ccsc3n2)c1)c1ccccc1	-0.6	1.5	-7.6	16.6	4.2	4.8
COc1cccc(C(Nc2ccccn2)c2c(NC(=O)c3ccco3)sc(C)c2C)c1 (stereo not given)	59.2*	nt	-21.6	9.5	10.5	18.8
Cc1nc2ccccc2n1Cc1ccccc1	-21.0	4.7	-19.0	9.0	13.7	18.3
Cc1nc(C(=O)NC2CCCCC2)sc1C1(C)CC(c2cccnc2)=NO1 (stereo not given)	60.8*	1.4	-5.0	-4.4	11.8	1.8
C#CCn1c(=NC(=O)c2ccc(Br)s2)sc2cc(NC(C)=O)ccc21	6.2	1.5	-2.3	11.8	33.0	-9.8
CC(=O)NC(C)c1cc(Cl)c2cccnc2c1O (stereo not given)	nt	92.4*	nt	32.3	39.7	47.2
CCn1nc([N+](=O)[O-])c(C(C#N)c2nc3ccccc3n2C)c(Cl)c1=O (stereo not given)	-16.1	10.1	8.7	12.2	20.9	30.5
S=C(Nc1ccccc1Cl)N(Cc1ccccc1)Cc1cccnc1	61.5*	2.1	-1.4	1.1	-26.3	8.7
Cc1onc(-c2ccccc2)c1C(=O)Nc1cc(C(F)(F)F)ccc1N1CCOCC1	14.5	1.7	?	-11.5	29.1	56.8
CCOC(=O)c1cnn(-c2cc(Oc3ccccc3)ncn2)c1N	7.1	9.7	-1.8	-22.4	-6.9	-2.3
CCOc1ccc(OCc2ccc(C(=O)N/N=C(\C)c3ccccn3)cc2)cc1	41.0	102.1*	?	nt	nt	-8.0
COc1ccc(CCn2c(-c3ccc(OC)cc3)nc3c(c(=O)c4ccccc4n3C)c2=O)cc1	-7.7	1.6	-4.9	36.2	16.0	-17.9
Nc1nnn(-c2ccccc2)c1-c1ccccc1	-20.1	-4.1	-5.7	2.6	-27.4	-3.5
C=C1CCN([C@@H](CC(C)C)C(=O)Nc2nc3ccc(Cl)cc3s2)S(=O)(=O)c2ccccc21	9.6	1.4	18.8	7.2	28.3	101.7*
SMILES	T cruzi repl	Beta apoptosis	Calb FLC	NLRP3 yeast inh	Mdm2 MdmX PPI	CSC inhib
COc1ccc(C=NNC(=O)c2ccccc2NS(=O)(=O)c2cccs2)cc1O	nt	-3.3	nt	9.2	16.5	-8.4
COc1cccc(COc2ccc3c(C)cc(=O)oc3c2)c1	-7.1	6.3	4.2	27.6	-198.4	6.2
CCN(CC)CCCNC1=C(Cl)C(=O)c2ccccc2C1=O	79.1*	97.7*	-9.6	12.3	17.3	106.6*
COCc1cc(CN2CCCC2)c(O)c2ncccc12	64.3*	4.8	5.1	15.8	38.4	36.3
CCN1CCN(c2ccc(S(=O)(=O)N3CCOCC3)cc2NC(=O)/C=C/c2ccc(C)cc2)CC1	29.4	nt	1.5	1.2	25.7	-8.2
CC(C)C(Sc1nc(-c2ccccc2)cc(-c2ccccc2)c1C#N)C(=O)O (stereo not given)	17.5	-0.4	87.0*	2.0	-4.9	47.6
Cc1ccc([N+](=O)[O-])cc1NC(=O)C1CCN(S(C)(=O)=O)CC1	-6.2	-3.7	-4.9	-0.3	-12.3	-10.6
Cn1c(SCC(=O)N/N=C/c2cccnc2)nnc1-c1ccccc1	-0.6	-1.4	-3.5	5.4	18.4	-8.8
Cc1onc(-c2ccccc2)c1-c1nnc(-c2ccccc2C(F)(F)F)o1	24.6	-0.6	8.2	15.0	25.9	16.9
CCc1ccc2oc(C(=O)NCC(c3ccc(OC)cc3)N3CCCCC3)c(C)c2c1 (stereo not given)	27.8	15.5	2.9	28.4	38.4	84.5*
Cn1cnnc1SCC(=O)Nc1c(F)cc(F)cc1Br	4.9	-6.1	nt	7.1	-27.1	-0.7
Cc1ccccc1C=Nc1ccccc1C(N)=O	-4.8	2.5	-21.0	-2.8	41.9	-5.1
C/C(=N/NC(=O)c1ccccn1)c1ccncc1	-6.7	-0.2	11.0	5.1	-21.5	13.9
COc1ccc(N2CCN(C(=O)CSc3ncnc4scc(-c5ccc(C)cc5)c34)CC2)cc1	75.8*	4.7	-15.3	10.5	37.8	2.7
O=C(NNC(=S)NC(=O)C12CC3CC(CC(C3)C1)C2)c1ccncc1	-2.0	22.3	102.9*	31.0	35.0	-10.9
OCCN1CCN(Cc2cccc(Oc3ccc(Cl)cc3)c2)CC1	60.7*	4.0	-11.5	24.3	9.9	62.2
COc1ccc(/C=C/C(=O)NC(=S)Nc2ccccc2C(=O)NC2CCCCC2)cc1	6.5	78.6*	?	14.4	30.5	21.5
O=C(CN1C(=O)NC2(CCCCC2)C1=O)Nc1ccc(F)cc1	11.0	-2.2	-5.5	3.7	4.7	-2.3
NC(=S)N/N=C/c1ccc(-c2cc(Cl)cc(Cl)c2)o1	59.2*	-2.4	?	-0.6	-5.2	19.9
